# Measurements taken from ChEMBL document CHEMBL1123472, “Long-acting dihydropyridine calcium antagonists. 1. 2-Alkoxymethyl derivatives incorporating basic substituents” (J Med Chem, 1986).
# Key:
# [1] = In vitro calcium antagonist activity was assessed against calcium induced constriction of potassium-depolarized rat aorta; assay type: functional, tissue-based
# Summary of the method: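 Spirally cut rat aortic strips, one end fixed and the other on a force transducer, in modified Krebs-Henseleit with 45 mM K⁺ and no calcium. CaCl2 is added to a final 2 mM Ca²⁺ and the contraction tension is recorded. After draining, refilling and 45 min, the challenge is repeated with the compound in the saline. The concentration giving 50% reduction of the response is recorded.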
# Cavia porcellus = species: Cavia porcellus; assay: Negative inotropy measured as the concentration required to depress contraction in the isolated Langendorff-perfused guinea pig heart by 25%; assay type: functional
# Summary of the method: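 Hearts from male guinea pigs were Langendorff-perfused with Krebs-Henseleit solution at 37 °C. Force and rate of contraction were measured with a force transducer attached to the apex.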
# Canis familiaris [2] = assay: Percent decrease in coronary vascular resistance in dogs after intravenous dosage of 1500 ug/kg compound; assay type: functional, Canis lupus familiaris
# Summary of the method: (§1)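 Given intravenously to instrumented, anesthetized dogs. Coronary blood flow was measured by hydrogen clearance. Coronary vascular resistance was derived as arterial blood pressure divided by coronary flow.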
# Canis familiaris [3] = assay: Percent decrease in coronary vascular resistance in dogs after intravenous dosage of 450 ug/kg compound; assay type: functional, Canis lupus familiaris; summary of the method: as §1
# Canis familiaris [4] = assay: Percent decrease in coronary vascular resistance in dogs after intravenous dosage of 150 ug/kg compound
# Rattus norvegicus = species: Rattus norvegicus; assay: In vitro calcium antagonist activity was assessed against calcium induced constriction of potassium -depolarized rat aorta by 50%
# [5] = Compound was tested for the plasma half life in dogs; assay type: functional
# [6] = Compound was tested for the volume of distribution in dogs; assay type: functional, organism-based
SMILES,-Log IC50 [1],-Log IC25 (Cavia porcellus),other results
CCO/C(O)=C1\C(COCCN(C)C)=NC(C)=C(C(=O)OC)C1c1ccncc1 (stereo not given),6.1,6,–
CCO/C(O)=C1\C(COCCN(C)Cc2ccccc2)=NC(C)=C(C(=O)OC)C1c1ccccc1Cl (stereo not given),7.4,7.3,–
CCO/C(O)=C1\C(COCCNC)=NC(C)=C(C(=O)OC)C1c1c(F)cccc1Cl (stereo not given),7.9,7.6,–
CCO/C(O)=C1\C(COCCN)=NC(C)=C(C(=O)OC)C1c1ccc(Cl)cc1 (stereo not given),6,6,–
CCOC(=O)C1=C(COCCN)NC(C)=C(C(=O)OC)C1c1ccccc1Cl (stereo in doubt; 17) [AMLODIPINE],8.1,–,Decrease (Canis familiaris [2]): 76.9%; Decrease (Canis familiaris [3]): 69.5%; Decrease (Canis familiaris [4]): 35.4%
CCO/C(O)=C1\C(COCCN2CCCC2)=NC(C)=C(C(=O)OC)C1c1ccccc1Cl (stereo not given),7.9,7.7,–
CCOC(=O)C1=C(COCCN)NC(C)=C(C(=O)OC)C1c1ccccc1Cl (stereo in doubt; 19) [AMLODIPINE],5.8,–,–
CCO/C(O)=C1\C(COCCN2CCN(CCN(CC)CC)CC2)=NC(C)=C(C(=O)OC)C1c1ccccc1Cl (stereo not given),6,7.1,–
CCO/C(O)=C1\C(COCCN(C)C)=NC(C)=C(C(=O)OC)C1c1cccs1 (stereo not given),6.9,6.6,–
COC(=O)C1=C(C)NC(C)=C(C(=O)OC)C1c1ccccc1[N+](=O)[O-] [NIFEDIPINE],–,7.5,IC50 (Rattus norvegicus): 3.98 nM
CCO/C(O)=C1\C(COCCN2CCOCC2)=NC(C)=C(C(=O)OC)C1c1ccccc1Cl (stereo not given),7.8,7.5,–
CCO/C(O)=C1\C(COCCN(C)C)=NC(C)=C(C(=O)OC)C1c1cccc([N+](=O)[O-])c1 (stereo not given),8,7.1,–
COC(=O)C1=C(C)NC(C)=C(C(=O)OCCN(C)Cc2ccccc2)C1c1cccc([N+](=O)[O-])c1 (stereo not given),–,–,Plasma half life [5]: 17 h; Vd [6]: 3.5 L/kg
CCO/C(O)=C1\C(COCCN)=NC(C)=C(C(=O)OC)C1c1cccc(Cl)c1 (stereo not given),7.9,6.6,–
CCO/C(O)=C1\C(COCCN2CCNCC2)=NC(C)=C(C(=O)OC)C1c1ccccc1Cl (stereo not given),6.8,7.4,–
CCO/C(O)=C1\C(COCCN2CCC(N(C)C)CC2)=NC(C)=C(C(=O)OC)C1c1ccccc1Cl (stereo not given),6.4,7.1,–
CCO/C(O)=C1\C(COCCN(C)C)=NC(C)=C(C(=O)OC)C1c1ccccc1Cl (stereo not given),8.1,7.5,Decrease (Canis familiaris [2]): 74.7%; Decrease (Canis familiaris [3]): 68.9%; Decrease (Canis familiaris [4]): 64.8%

SMILES,-Log IC50 [1],-Log IC25 (Cavia porcellus),other results
CCO/C(O)=C1\C(COCCN(C)C)=NC(C)=C(C(=O)OC)C1c1cccc2ccccc12 (stereo not given),7.1,7.7,–
CCO/C(O)=C1\C(COCCN2CCN(C)CC2)=NC(C)=C(C(=O)OC)C1c1ccccc1Cl (stereo not given),8,7.9,–
CCO/C(O)=C1\C(COCCCN(C)C)=NC(C)=C(C(=O)OC)C1c1ccccc1Cl (stereo not given),8.6,8.6,–
CCO/C(O)=C1\C(COCCNC)=NC(C)=C(C(=O)OC)C1c1ccccc1OC (stereo not given),7.2,7.1,–
CCO/C(O)=C1\C(COCCN2CCN(Cc3ccc(Cl)cc3)CC2)=NC(C)=C(C(=O)OC)C1c1ccccc1Cl (stereo not given),8,7.4,–
CCO/C(O)=C1\C(COCCNC)=NC(C)=C(C(=O)OC)C1c1ccccc1C (stereo not given),7.2,7.2,–
CCO/C(O)=C1\C(COCCNC)=NC(C)=C(C(=O)OC)C1c1ccccc1Cl (stereo not given),8.5,7.5,Decrease (Canis familiaris [2]): 78.6%; Decrease (Canis familiaris [3]): 73.8%; Decrease (Canis familiaris [4]): 46.2%
CCO/C(O)=C1\C(COCCCN2CCN(C)CC2)=NC(C)=C(C(=O)OC)C1c1ccccc1Cl (stereo not given),8.4,8.2,–
CCO/C(O)=C1\C(COCCN)=NC(C)=C(C(=O)OC)C1c1ccccc1 (stereo not given),6.8,6.2,–
CCO/C(O)=C1\C(COCCN)=NC(C)=C(C(=O)OC)C1c1cccc(C(F)(F)F)c1Cl (stereo not given),8.5,7.3,Decrease (Canis familiaris [2]): 81.7%; Decrease (Canis familiaris [3]): 75.7%; Decrease (Canis familiaris [4]): 52.6%
CCO/C(O)=C1\C(COCCN2CCN(c3ccc(F)cc3)CC2)=NC(C)=C(C(=O)OC)C1c1ccccc1Cl (stereo not given),7.9,7.3,–
CCO/C(O)=C1\C(COCCN)=NC(C)=C(C(=O)OC)C1c1cccc(Cl)c1Cl (stereo not given),7.9,6.6,–
CCOC(=O)C1=C(COCCN)NC(C)=C(C(=O)OC)C1c1ccccc1Cl (stereo in doubt; 18) [AMLODIPINE],8.7,–,–
CCO/C(O)=C1\C(COCCN(C)C)=NC(C)=C(C(=O)OC)C1c1ccccc1C(F)(F)F (stereo not given),7.4,7.6,–
CCO/C(O)=C1\C(COCCN2CCN(C(C)C)CC2)=NC(C)=C(C(=O)OC)C1c1ccccc1Cl (stereo not given),8.2,8,–
CCO/C(O)=C1\C(COCCN)=NC(C)=C(C(=O)OC)C1c1ccccc1F (stereo not given),7.8,6.6,–
